According to ChEMBL document CHEMBL4265871, “Novel alkylated azoles as potent antifungals” (Eur J Med Chem, 2017):
≈ marks a conversion by molar mass, not a printed value. Calls of active or inactive are those of the source. The rule behind the calls is not given here.

Tests used:
[1] = Hemolytic activity in mouse erythrocytes assessed as hemolysis level at 1.95 ug/ml incubated for 1 hr at 37 degC; format: ADME, cell-based, Erythrocyte; conditions: read-out: Activity
Summary of the method: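 Mouse erythrocytes incubated 1 h at 37 °C with test agents over 1.95 to 125 µg/mL. Percent lysis is read for each concentration.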

[2] = Selectivity index, ratio of EC50 for toxicity in human BEAS2B cells to MIC50 for antifungal activity against ITC and FLC-susceptible Candida albicans ATCC MYA-2310; format: cell-based; conditions: BEAS-2B cells, read-out: Selectivity Index
Summary of the method: (§1)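 Ratio of the compound's EC50 against BEAS-2B cells to its MIC against the named C. albicans strain. […] For C. albicans strains other than ATCC 10231, trailing growth meant MIC-2 was taken, meaning 50% growth inhibition.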

[3] = system: BEAS-2B; assay: Toxicity in human BEAS2B cells assessed as cell viability at 15.6 ug/ml incubated for 24 hrs by resazurin dye based assay
[4] = Toxicity in human BEAS2B cells assessed as reduction in cell viability incubated for 24 hrs by resazurin dye based assay; conditions: BEAS-2B cells
Summary of the method: (§2)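 Toxicity tested in the nucleated lines A549 and BEAS-2B to give EC50 values. Selectivity index is EC50 against the mammalian line divided by the MIC against a given fungal strain.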

[5] = Selectivity index, ratio of […] for toxicity in human A549 cells to MIC50 for antifungal activity against Aspergillus flavus ATCC MYA-3631; format: cell-based; conditions: read-out: Selectivity Index
[6] = Toxicity in human A549 cells assessed as reduction in cell viability incubated for 24 hrs by resazurin dye based assay; summary of the method: as §2
[7] = system: Candida albicans; assay: Effect on sterol composition in Candida albicans ATCC 10231 assessed as lanosterol level at 0.125 ug/mL incubated for 10 mins by GC-MS analysis (reference value: 4.17%)
[8] = Selectivity index, ratio of EC50 for toxicity in human BEAS2B cells to MIC50 for antifungal activity against ITC and FLC-resistant Candida albicans ATCC MYA-90819; format: cell-based; conditions: BEAS-2B cells, read-out: Selectivity Index; summary of the method: as §1
[9] = system: Candida albicans; assay: Fungistatic activity against Candida albicans ATCC 10231 assessed as reduction in microbial growth at 1 times MIC incubated for 24 hrs by time kill assay; format: functional
[10] = in vitro; conditions: mouse, mouse erythrocytes
[11] = system: Candida albicans; assay: Effect on growth of Candida albicans ATCC 10231 assessed as increase in microbial growth at 0.5 times MIC incubated for 24 hrs by time kill assay; format: functional
[12] = Selectivity index, ratio of EC50 for toxicity in human A549 cells to MIC50 for antifungal activity against Candida krusei ATCC 6258
[13] = system: Candida albicans; assay: Antifungal activity against Candida albicans ATCC 10231 at 0.5 to 4 times MIC incubated for 3 to 24 hrs by time kill assay
[14] = Selectivity index, ratio of EC50 for toxicity in human BEAS2B cells to MIC for antifungal activity against Candida parapsilosis ATCC 22019; conditions: BEAS-2B cells
[15] = system: Candida albicans; assay: Effect on sterol composition in Candida albicans ATCC 10231 assessed as ergosterol level at 0.125 ug/mL incubated for 10 mins by GC-MS analysis (reference value: 91.15%)
[16] = system: Candida albicans; assay: Effect on sterol composition in Candida albicans ATCC 64124 assessed as lanosterol level at 1.95 ug/mL incubated for 10 mins by LC-MS analysis (reference value: 29.38%)
[17] = Selectivity index, ratio of EC50 for toxicity in human A549 cells to MIC100 for antifungal activity against Candida albicans ATCC 10231; format: cell-based; conditions: read-out: Selectivity Index
Summary of the method: (§3)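 Selectivity index is the EC50 against the mammalian line (A549 or BEAS-2B) divided by the MIC against the given fungal strain.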

[18] = system: Candida albicans; assay: Fungistatic activity against Candida albicans ATCC 10231 at 1 times MIC incubated for 3 to 12 hrs by time kill assay; format: functional, organism-based
[19] = system: A549; assay: Toxicity in human A549 cells assessed as cell viability at 15.6 ug/ml incubated for 24 hrs by resazurin dye based assay; conditions: a549, 24 h
[20] = system: Candida albicans; assay: Effect on sterol composition in Candida albicans ATCC 64124 assessed as ergosterol level at 1.95 ug/mL incubated for 10 mins by LC-MS analysis (reference value: 54.72%)
[21] = Selectivity index, ratio of […] for toxicity in human BEAS2B cells to MIC50 for antifungal activity against Aspergillus terreus ATCC MYA-3633; format: cell-based; conditions: BEAS-2B cells, read-out: Selectivity Index
[22] = system: Candida albicans; assay: Induction of membrane permeabilization in Candida albicans ATCC 10231 at 1 to 4 times MIC incubated for 1 hr by propidium iodide staining based fluorescence microscopy; format: functional, organism-based
Summary of the method: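 C. albicans ATCC 10231 treated at 1× and 4× MIC and stained with propidium iodide, a membrane-impermeant dye, to detect membrane damage. Untreated cells, FLC (7.8 µg/mL) and KANB (C14) (7.8 µg/mL) serve as comparators.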

[23] = system: Candida albicans; assay: Antifungal carryover activity against Candida albicans ATCC 10231 assessed as 25% reduction in colony counts at 0.5 to 4 times MIC
[24] = Selectivity index, ratio of EC50 for toxicity in human A549 cells to MIC50 for antifungal activity against ITC and FLC-resistant Candida albicans ATCC MYA-90819; format: cell-based; conditions: read-out: Selectivity Index; summary of the method: as §3
[25] = system: Candida albicans; assay: Effect on sterol composition in Candida albicans ATCC 10231 assessed as 14-alpha-methyl-ergosta-8,24(28)dien-3beta,6alpha-diol level at 0.125 ug/mL incubated for […] by GC-MS analysis
[26] = Selectivity index, ratio of EC50 for toxicity in human A549 cells to MIC50 for antifungal activity against Candida albicans ATCC 64124; format: cell-based; conditions: read-out: Selectivity Index; summary of the method: as §3
[27] = system: Candida albicans; assay: Fungistatic activity against Candida albicans ATCC 10231 at 0.5 times MIC incubated for 3 to 12 hrs by time kill assay; format: functional, organism-based
[28] = Selectivity index, ratio of […] for toxicity in human BEAS2B cells to MIC50 for antifungal activity against Aspergillus flavus ATCC MYA-3631; format: cell-based; conditions: BEAS-2B cells, read-out: Selectivity Index
[29] = system: Candida albicans; assay: Antifungal activity against ITC and FLC-resistant Candida albicans ATCC MYA-90819 incubated for 48 hrs by modified CLSI M27-A3 protocol based method; format: functional; conditions: ATCC MYA-90819, 48 h
[30] = Selectivity index, ratio of EC50 for toxicity in human BEAS2B cells to MIC50 for antifungal activity against Candida albicans ATCC 64124; format: cell-based; conditions: BEAS-2B cells, read-out: Selectivity Index; summary of the method: as §3
[31] = system: BEAS-2B; assay: Toxicity in human BEAS2B cells assessed as reduction in cell viability up to 7.8 ug/ml incubated for 24 hrs by resazurin dye based assay

SMILES | hemolysis at 1 h, 1.95 ug/ml [1] [%] | selectivity ratio [2] | EC50 at 24 h [4] [µg/mL] | selectivity ratio [5] | EC50 at 24 h [6] [µg/mL] | selectivity ratio [8] | Activity [9] [log10CFU] | hemolysis at 1 h, 62.5 ug/ml [10] [%] | Activity [11] [log10CFU] | selectivity ratio [12] | Activity [13] | selectivity ratio [14] | selectivity ratio [17] | selectivity ratio [21] | Activity [22] | selectivity ratio [24] | selectivity ratio [26] | selectivity ratio [28] | MIC50 [29] [µM] | selectivity ratio [30] | also measured
CCCCCCC(O)(Cn1cncn1)c1ccc(Cl)cc1Cl (stereo unspecified) | 0 | 14 | 28 (≈ 81.8 µM) | 5 | 20 (≈ 58.4 µM) | 14 | 0.25 | 98 | 1 | 667 | Dose-dependent effect | 933 | 83 | 7 | inactive | 10 | 10 | 7 | 5.7 (≈ 1.95 µg/mL) | 14 | viability [3]: > 85%; Activity [7]: 19.3%; Activity [15]: 49%; Activity [16]: 28.99%; Activity [18]: Active; viability [19]: > 85%; Activity [20]: 5.73%; Activity [23]: inactive; Activity [25]: 18.81%; Activity [27]: Active
CCCCCCCCC(O)(Cn1cncn1)c1ccc(F)cc1F (stereo unspecified) | 0 | 7 | 13 (≈ 38.5 µM) | 0.4 | 12 (≈ 35.6 µM) | 7 |  | 69 |  | 50 |  | 217 | 6 | 2 | inactive | 6 | 3 | 0.4 | 5.8 (≈ 1.96 µg/mL) | 3 | Activity [31]: Non-Toxic
CCCCCCC(O)(Cn1cncn1)c1ccc(F)cc1F (stereo unspecified) | 0 | 8 | > 31.3 | 2 | 35 (≈ 113 µM) | 16 | 1 | 26.3 | 1 | 292 | Dose-dependent effect | 1040 | 18 | 4 | inactive | 18 | 4 | 2 | 6.3 (≈ 1.95 µg/mL) | 4 | Activity [18]: Active; Activity [23]: inactive; Activity [27]: Active
